Assay results from ChEMBL document CHEMBL1121475, “Inhibitors of indoleethylamine N-methyltransferase. Derivatives of 3-methyl-2-thiazolidinimine. In vitro, in vivo, and metabolic studies” (J Med Chem, 1980).
“And” between values parts separate entries of the source, which are not always exact repeats. Equal entries are not always repeated.

How the values were obtained:
Oryctolagus cuniculus [1] = test: 100 mg/kg of [14C]- radiolabeled compound was orally (gavage) injected in rabbit 1 lung, and radioactivity content in feces was estimated at; format: ADME, organism-based; conditions: in vivo, po
Procedure, shortened: (§1)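 Rabbit given 100 mg/kg [14C]-labelled drug by gavage, 204.6 dpm/μg, in water/0.1 N HCl at 6.66 mg/mL. Rabbit 1 was killed at 2 h and liver, lung, kidney and blood taken; tissue values are μg equivalents/g and tissue:plasma ratio. Rabbit 3 was kept for urine (0-24, 24-48, 48-72 h) and feces (0-48 h), expressed as % of dose.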

Oryctolagus cuniculus [2] = test: 100 mg/kg of [14C]- radiolabeled compound was orally (gavage) injected in rabbit, and radioactivity content in feces was estimated; format: ADME, organism-based; conditions: in vivo, po; procedure, shortened: as §1
Oryctolagus cuniculus [3] = test: 200 mg/kg of [14C]- radiolabeled compound was orally administered in rabbit4, and radioactivity content in urine was estimated at 48-72 h; conditions: rabbit, in vivo, po
Oryctolagus cuniculus [4] = test: 200 mg/kg of [14C]- radiolabeled compound was orally administered in rabbit4, and radioactivity content in urine was estimated at 24-48 h; conditions: rabbit, in vivo, po
Oryctolagus cuniculus [5] = test: 100 mg/kg of [14C]- radiolabeled compound was orally administered in rabbit1, and radioactivity content in urine was estimated at 0-2 hr; conditions: rabbit, in vivo, po
Oryctolagus cuniculus [6] = test: 100 mg/kg of [14C]- radiolabeled compound was orally (gavage) administered in rabbit3, and radioactivity content in urine was estimated at 48-72 h; conditions: rabbit, in vivo, po
Oryctolagus cuniculus [7] = test: 200 mg/kg of [14C]- radiolabeled compound was intravenously (gavage) injected in rabbit4, and radioactivity content in feces was estimated at 0-48 hr; format: ADME, organism-based; conditions: rabbit, in vivo, po, in the assay text read “orally (gavage) administered” for “intravenously (gavage) injected”
Procedure, shortened: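 Rabbit given two 100 mg/kg gavage doses of [14C]-labelled drug, 2 h apart, 204.6 dpm/μg, 6.66 mg/mL in water/0.1 N HCl. Rabbit 2 was killed 2 h after the last dose and liver, lung, kidney and plasma taken (μg equivalents/g; tissue:plasma ratio). Rabbit 4 gave urine over 0-4, 0-24, 24-48 and 48-72 h and feces over 0-48 h, as % of dose.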

[8] = test system: Indolethylamine N-methyltransferase (Oryctolagus cuniculus); test: In vivo evaluation of specific activity against rabbit lung Indoleethylamine-N-methyltransferase at oral dose of 25 mg/kg
Oryctolagus cuniculus [9] = test: 100 mg/kg of [14C]- radiolabeled compound was intravenously (gavage) injected in rabbit3, and radioactivity content in feces was estimated at total hours; format: ADME, organism-based; conditions: rabbit, in vivo, po, in the assay text read “orally (gavage) administered” for “intravenously (gavage) injected”; procedure, shortened: as §1
Oryctolagus cuniculus [10] = test: Radioactivity measurements were performed following oral administration of the 100 mg/kg in rabbit 5 after 2 hr brain; format: ADME, organism-based; design: dose 100 mg/kg, route oral; conditions: in vivo
Procedure, shortened: (§2)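 Male rabbits (900-1060 g) received [14C]-labelled parent amide, 100 mg/kg (251.7 dpm/μg, pH about 4.5), by gavage. At 2 or 6 h they were killed by air injection into the ear vein. Blood was drawn by cardiac puncture; brain and lung were homogenized in water (1 g = 10 mL). Radioactivity is expressed as μg equivalents of parent per g or mL.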

Oryctolagus cuniculus [11] = test: 200 mg/kg of [14C]- radiolabeled compound was orally administered in rabbit2, and radioactivity content in urine was estimated at 0-4 hr; conditions: rabbit, in vivo, po
Oryctolagus cuniculus [12] = test: Radioactivity measurements were performed following oral administration of the 100 mg/kg in rabbit 8 after 6 hr in plasma; format: ADME, organism-based; design: dose 100 mg/kg, route oral; conditions: in vivo; procedure, shortened: as §2
[13] = test system: Indolethylamine N-methyltransferase (Oryctolagus cuniculus); test: Compound tested for inhibitory activity against rabbit lung Indoleethylamine-N-methyltransferase at oral dose 25 mg/kg
Oryctolagus cuniculus [14] = test: Evaluation of formation of 3-Methyl-thiazolidin-2-ylideneamine from the radiolabeled compound, orally administered, from rabbit 2,4 liver was analyzed by Gas-liquid chromatographic analysis; format: ADME, organism-based; conditions: in vivo, po
Procedure, shortened: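 Rabbit 2 was gavaged twice with [14C]-labelled parent amide, 100 mg/kg each dose (204.6 dpm/μg), 2 h apart, and killed 2 h after the second dose. Urine (0-4 h), blood, liver, lung and kidney were taken. The metabolite was measured by GLC of trimethylsilyl derivatives (3% OV-210, 95 °C, internal standard 3-ethyl-2-thiazolidinimine). Values are % of radioactivity as metabolite, mean of two determinations.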

Oryctolagus cuniculus [15] = test: 100 mg/kg of [14C]- radiolabeled compound was orally administered in rabbit3, and radioactivity content in urine was estimated at total hours; conditions: rabbit, in vivo, po
Oryctolagus cuniculus [16] = test: Evaluation of formation of 3-Methyl-thiazolidin-2-ylideneamine from the radiolabeled compound, orally administered, from rabbit 1,2 lung was analyzed by Gas-liquid chromatographic analysis; format: ADME, organism-based; conditions: in vivo, po
Procedure, shortened: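 Rabbit 1 was given [14C]-labelled parent amide, 100 mg/kg (204.6 dpm/μg), orally by gavage and killed 2 h later. Urine (0-2 h), blood, liver, lung and kidney were collected. Samples were extracted, trimethylsilylated with BSA/pyridine at 70 °C for 12-16 h, and run by GLC on 3% OV-210 at 95 °C against the internal standard 3-ethyl-2-thiazolidinimine. Output is % of radioactivity present as the metabolite, mean of two determinations.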

Oryctolagus cuniculus [17] = test: Percent of 3-Methyl-thiazolidin-2-ylideneamine as administered dose was reported in rabbit 3 by Gas-liquid chromatographic analysis; format: ADME, organism-based; conditions: in vivo
Procedure, shortened: (§3)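 Rabbits 3 (single 100 mg/kg) and 4 (two 100 mg/kg doses 2 h apart) were gavaged with [14C]-labelled parent amide (204.6 dpm/μg). They were not killed; urine was collected 0-24 h. The metabolite was quantified by GLC of trimethylsilylated extracts against an internal-standard peak-height-ratio curve. Results are given as % of urinary radioactivity or % of administered dose, mean of two determinations.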

Oryctolagus cuniculus [18] = test: Evaluation of formation of 3-Methyl-thiazolidin-2-ylideneamine from the radiolabeled compound, orally administered, from rabbit 3 urine was analyzed at 0-2 hr by Gas-liquid chromatographic analysis; format: ADME, organism-based; conditions: in vivo, po, in the assay text read “0-24 hr” for “0-2 hr”; procedure, shortened: as §3
Oryctolagus cuniculus [19] = test: Percent of 3-Methyl-thiazolidin-2-ylideneamine as administered dose was reported in rabbit 2; format: ADME, organism-based; conditions: in vivo
[20] = Dose that causes approximately 50% lethality in mice, when given perorally; format: ADME, organism-based; conditions: mouse, in vivo, po
Procedure, shortened: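 Mice in groups of one to three were dosed orally. Deaths were scored on day 7 after dosing, and the LD50 was obtained by graphical interpolation.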

Oryctolagus cuniculus [21] = test: 200 mg/kg of [14C]- radiolabeled compound was orally administered in rabbit4, and radioactivity content in urine was estimated at; conditions: rabbit, in vivo, po
Oryctolagus cuniculus [22] = test: Evaluation of formation of 3-Methyl-thiazolidin-2-ylideneamine from the radiolabeled compound, orally administered, from rabbit 4 urine was analyzed at 0-2 hr by Gas-liquid chromatographic analysis; format: ADME, organism-based; conditions: in vivo, po, in the assay text read “0-24 hr” for “0-2 hr”; procedure, shortened: as §3
Oryctolagus cuniculus [23] = test: 100 mg/kg of [14C]- radiolabeled compound was orally (gavage) administered in rabbit 1, and radioactivity content in lung was estimated; conditions: in vivo, po
Oryctolagus cuniculus [24] = test: 100 mg/kg of [14C]- radiolabeled compound was orally administered in rabbit3, and radioactivity content in urine was estimated at 0-24 hr; conditions: rabbit, in vivo, po

For `CN1CCS/C1=N\C(=O)CCC(=O)/N=C1/SCCN1C`, the Tissue to plasma ratio (Oryctolagus cuniculus [1]) was 1.5, the Administered dose (Oryctolagus cuniculus [2]) was 9% and 1% and the Administered dose (Oryctolagus cuniculus [3]) was 0.1%. It also gave an Administered dose (Oryctolagus cuniculus [4]) of 0.8%, an Administered dose (Oryctolagus cuniculus [5]) of 48.8% and an Administered dose (Oryctolagus cuniculus [6]) of 0.2%. For the same compound, the Administered dose (Oryctolagus cuniculus [7]) was 6%, the Specific activity [8] was 14100 dpm and the Administered dose (Oryctolagus cuniculus [9]) was 90.7%. For the same compound, the Radioactivity level (Oryctolagus cuniculus [10]) was 17.8 µg/g, the Administered dose (Oryctolagus cuniculus [11]) was 24% and the Radioactivity level (Oryctolagus cuniculus [12]) was 4 µg/mL. For the same compound, the inhibition [13] was 76.1%, the Radioactivity (Oryctolagus cuniculus [14]) was 34.4% and the Administered dose (Oryctolagus cuniculus [15]) was 86.9%. For the same compound, the Radioactivity (Oryctolagus cuniculus [16]) was 92.9%, the Administered dose (Oryctolagus cuniculus [17]) was 41.2% and the Radioactivity (Oryctolagus cuniculus [18]) was 51.3%. The Administered dose (Oryctolagus cuniculus [19]) was 10.8%, the LD50 [20] was 1460 mg/kg and the Administered dose (Oryctolagus cuniculus [21]) was 87.1%. The Radioactivity (Oryctolagus cuniculus [22]) was 48.7%, the Radioactivity concentration (Oryctolagus cuniculus [23]) was 36.3 µg/g and the Administered dose (Oryctolagus cuniculus [24]) was 85.9%.
